Experimental data from ChEMBL document CHEMBL1133529, “Solid-phase synthesis and biological evaluation of a combinatorial library of philanthotoxin analogues” (J Med Chem, 2000).

What was measured:
[1] = molecular target: T1, Acetylcholine receptor; alpha1/beta1/delta/gamma (Homo sapiens, UniProt P02708+P07510+P11230+Q07001); test: Antagonist activity at human muscle-type nAChR (embryonic muscle) expressed in TE671 cells; (peak value).; format: functional, cell-based, TE-671
Summary of the method: (§1)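 Whole-cell patch clamp of TE671 cells (embryonic muscle-type nAChR) at 17-23 °C. Pipette: 140 mM CsCl, 1 mM CaCl2, 11 mM EDTA, 5 mM HEPES pH 7.2. Compound co-applied with 10 µM acetylcholine as 1-s pulses ≥30 s apart; IC50 from peak and end currents.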

[2] = Tested for antagonist activity on non-NMDAR expressed in Xenopus Oocytes from rat brain mRNA.; format: functional, cell-based
Summary of the method: (§2)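 Xenopus laevis oocytes injected with rat brain RNA, kept at 18 °C ≥3 days, voltage-clamped at -80 mV. Bath saline: 120 mM NaCl, 2 mM KCl, 1.8 mM CaCl2, 10 mM HEPES pH 7.5. 100 µM kainic acid perfused 120 s, antagonist co-applied 40-80 s. IC50 from decrease of kainate-evoked current.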

[3] = molecular target: T1, Acetylcholine receptor; alpha1/beta1/delta/gamma; test: Antagonist activity at human muscle-type nAChR (embryonic muscle) expressed in TE671 cells; (end value).; format: functional, cell-based, TE-671; summary of the method: as §1
[4] = Tested for antagonist activity on non-NMDAR (expressed in Xenopus Oocytes) from rat brain mRNA.; format: functional, cell-based; summary of the method: as §2

T1 sequence (P02708 whole entry): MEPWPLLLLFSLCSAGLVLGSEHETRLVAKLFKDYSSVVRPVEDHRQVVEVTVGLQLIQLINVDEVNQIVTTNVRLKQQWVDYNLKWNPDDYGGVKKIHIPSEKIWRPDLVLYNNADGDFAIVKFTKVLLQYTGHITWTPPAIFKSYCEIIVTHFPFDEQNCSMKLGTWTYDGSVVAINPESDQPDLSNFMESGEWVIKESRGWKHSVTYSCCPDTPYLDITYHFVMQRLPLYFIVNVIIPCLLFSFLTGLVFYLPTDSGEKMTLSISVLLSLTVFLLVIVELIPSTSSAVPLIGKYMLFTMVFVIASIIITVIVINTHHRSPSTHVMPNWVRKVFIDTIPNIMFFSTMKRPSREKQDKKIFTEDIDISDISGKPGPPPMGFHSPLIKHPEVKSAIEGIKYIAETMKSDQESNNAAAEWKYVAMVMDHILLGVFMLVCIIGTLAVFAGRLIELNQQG
T1 sequence (P07510 whole entry): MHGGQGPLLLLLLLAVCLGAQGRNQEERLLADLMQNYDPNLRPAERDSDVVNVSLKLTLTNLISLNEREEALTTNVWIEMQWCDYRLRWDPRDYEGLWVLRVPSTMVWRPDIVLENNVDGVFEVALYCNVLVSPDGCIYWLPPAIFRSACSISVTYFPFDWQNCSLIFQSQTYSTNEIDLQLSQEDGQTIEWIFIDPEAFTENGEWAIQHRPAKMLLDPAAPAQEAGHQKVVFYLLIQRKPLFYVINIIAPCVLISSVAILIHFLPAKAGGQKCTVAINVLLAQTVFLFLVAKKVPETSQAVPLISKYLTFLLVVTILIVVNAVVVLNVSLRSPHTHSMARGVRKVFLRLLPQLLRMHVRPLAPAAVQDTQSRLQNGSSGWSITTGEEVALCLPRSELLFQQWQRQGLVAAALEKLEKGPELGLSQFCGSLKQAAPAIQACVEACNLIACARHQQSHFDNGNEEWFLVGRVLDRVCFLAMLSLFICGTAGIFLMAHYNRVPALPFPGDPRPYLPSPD
T1 sequence (P11230 whole entry): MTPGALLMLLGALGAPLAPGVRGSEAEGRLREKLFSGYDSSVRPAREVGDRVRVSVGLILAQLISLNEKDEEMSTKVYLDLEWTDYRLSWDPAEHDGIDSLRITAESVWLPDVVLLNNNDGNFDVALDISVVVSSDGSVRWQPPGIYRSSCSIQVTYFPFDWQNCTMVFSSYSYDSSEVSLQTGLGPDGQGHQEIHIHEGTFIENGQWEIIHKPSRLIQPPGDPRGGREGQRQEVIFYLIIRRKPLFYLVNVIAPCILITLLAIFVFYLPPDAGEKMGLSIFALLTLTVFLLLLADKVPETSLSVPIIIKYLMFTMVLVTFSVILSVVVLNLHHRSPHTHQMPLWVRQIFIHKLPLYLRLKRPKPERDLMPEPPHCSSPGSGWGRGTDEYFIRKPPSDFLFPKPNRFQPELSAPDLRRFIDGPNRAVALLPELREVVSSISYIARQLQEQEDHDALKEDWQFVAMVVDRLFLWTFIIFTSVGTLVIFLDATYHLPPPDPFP
T1 sequence (Q07001 whole entry): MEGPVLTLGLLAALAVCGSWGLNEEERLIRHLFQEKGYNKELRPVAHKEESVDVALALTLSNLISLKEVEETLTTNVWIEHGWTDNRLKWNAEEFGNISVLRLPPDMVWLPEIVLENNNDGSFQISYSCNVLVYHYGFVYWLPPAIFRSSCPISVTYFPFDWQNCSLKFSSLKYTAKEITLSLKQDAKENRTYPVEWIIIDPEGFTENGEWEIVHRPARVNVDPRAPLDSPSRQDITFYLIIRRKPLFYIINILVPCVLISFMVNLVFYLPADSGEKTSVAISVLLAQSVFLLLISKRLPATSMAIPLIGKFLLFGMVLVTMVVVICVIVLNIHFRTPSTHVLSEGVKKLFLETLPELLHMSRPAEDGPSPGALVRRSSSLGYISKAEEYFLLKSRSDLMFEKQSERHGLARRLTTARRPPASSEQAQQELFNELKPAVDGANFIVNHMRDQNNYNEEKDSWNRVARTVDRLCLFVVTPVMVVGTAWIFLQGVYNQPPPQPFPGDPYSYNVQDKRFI

SMILES | IC50 [1] [µM] | IC50 [2] [µM] | IC50 [3] [µM] | IC50 [4] [µM]
NCCCNCCCCNCCCNC(=O)[C@H](Cc1ccc(O)cc1)NC(=O)Cc1ccccc1 | 249 | 0.015 | 22.3 | 
NCCCNCCCCNCCCNC(=O)[C@H](Cc1ccc(O)cc1)NC(=O)CC1CCCCC1 | 86.9 | 0.18 | 13.2 | 
NCCCOCCCCOCCCNC(=O)[C@H](Cc1ccc(O)cc1)NC(=O)Cc1ccccc1 | 35 |  | 12.6 | 
NCCCOCCCCOCCCNC(=O)[C@H](Cc1ccc(O)cc1)NC(=O)CC1CCCCC1 | 25.9 |  | 5.69 | 
NCCCCCCCCCCCCNC(=O)[C@H](Cc1ccc(O)cc1)NC(=O)CC1CCCCC1 | > 1000 |  | 151 | 
NCCCCCCCCCCCCNC(=O)[C@H](Cc1ccc(O)cc1)NC(=O)Cc1ccccc1 | 388 |  | 17.2 | 
NCCCNCCCCNCCCNC(=O)[C@H](Cc1cccc(O)c1)NC(=O)Cc1ccccc1 | 98.2 |  | 10.1 | 
NCCCCCCCCCCCCNC(=O)[C@H](Cc1cccc(O)c1)NC(=O)Cc1ccccc1 | 105 |  | 8.05 | 
NCCCOCCCCOCCCNC(=O)[C@H](Cc1cccc(O)c1)NC(=O)Cc1ccccc1 | 50.9 |  | 25.3 | 
CCCC(=O)N[C@@H](Cc1ccc(O)cc1)C(=O)NCCCOCCCCOCCCN | 72.7 |  | 10.9 | > 100
CCCC(=O)N[C@@H](Cc1ccc(O)cc1)C(=O)NCCCCCCCCCCCCN | 15.1 |  | 0.79 | > 100
CCCC(=O)N[C@@H](Cc1cccc(O)c1)C(=O)NCCCOCCCCOCCCN | 110 |  | 42.6 | 
NCCCNCCCCNCCCNC(=O)[C@H](Cc1cccc(O)c1)NC(=O)CC1CCCCC1 | 59.8 |  | 5.33 | 
NCCCOCCCCOCCCNC(=O)[C@H](Cc1cccc(O)c1)NC(=O)CC1CCCCC1 | 30.7 |  | 4.47 | 
CCCC(=O)N[C@@H](Cc1cccc(O)c1)C(=O)NCCCCCCCCCCCCN | 104 |  | 2.43 | 
CCCC(=O)N[C@@H](Cc1cccc(O)c1)C(=O)NCCCNCCCCNCCCN | > 1000 |  | 117 | 
CCCC(=O)N[C@@H](Cc1ccc(O)cc1)C(=O)NCCCNCCCCNCCCN [PHILANTHOTOXIN 343] | 56.7 |  | 11.8 | 0.75
